This passage reports IC50 results from ChEMBL document CHEMBL1135454, “SAR and X-ray. A new approach combining fragment-based screening and rational drug design: application to the discovery of nanomolar inhibitors of Src SH2” (J Med Chem, 2002).

In assay [1] the target is T1, Proto-oncogene tyrosine-protein kinase Src (Homo sapiens, UniProt P12931). Put plainly: Binding affinity for Src SH2 domain in scintillation proximity binding assay (SPA) - inactive. On the technique in general: SPA uses beads or plates that emit light when radiolabelled molecules are held near them.
The target of assay [2] is T1, Proto-oncogene tyrosine-protein kinase Src. Briefly: Binding affinity for Src SH2 domain in scintillation proximity binding assay (SPA).
The target is the same in assay [3]. Put plainly: Binding affinity for Src protein tyrosine kinase SH2 domain using scintillation proximity binding assay (SPA).
Assay [4] shares this target. Briefly: (§1) Binding affinity for Src protein tyrosine kinase SH2 domain using surface plasmon resonance (SPR) assay. The method in brief:
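Surface plasmon resonance with human Src SH2 domain (aa 145–251), E. coli-expressed and purified by cation exchange and gel filtration. Ligands compete for binding; IC50 reported.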
(Surface plasmon resonance follows binding to a sensor surface in real time, without labels.)

The target is the same in assay [5]. Briefly: Binding affinity towards Src protein tyrosine kinase SH2 domain using scintillation proximity binding assay (SPA).
For assay [6] the target is unchanged. The assay is described as §1. This is another data set of the same source.
Assay [7] has the same target. Put plainly: Binding affinity towards Src protein tyrosine kinase SH2 domain using surface plasmon resonance (SPR) assay.
The target is the same in assay [8]. Briefly: Binding affinity towards Src protein tyrosine kinase SH2 domain protein using scintillation proximity binding assay (SPA).

T1 sequence (P12931 2-536 limits assumed): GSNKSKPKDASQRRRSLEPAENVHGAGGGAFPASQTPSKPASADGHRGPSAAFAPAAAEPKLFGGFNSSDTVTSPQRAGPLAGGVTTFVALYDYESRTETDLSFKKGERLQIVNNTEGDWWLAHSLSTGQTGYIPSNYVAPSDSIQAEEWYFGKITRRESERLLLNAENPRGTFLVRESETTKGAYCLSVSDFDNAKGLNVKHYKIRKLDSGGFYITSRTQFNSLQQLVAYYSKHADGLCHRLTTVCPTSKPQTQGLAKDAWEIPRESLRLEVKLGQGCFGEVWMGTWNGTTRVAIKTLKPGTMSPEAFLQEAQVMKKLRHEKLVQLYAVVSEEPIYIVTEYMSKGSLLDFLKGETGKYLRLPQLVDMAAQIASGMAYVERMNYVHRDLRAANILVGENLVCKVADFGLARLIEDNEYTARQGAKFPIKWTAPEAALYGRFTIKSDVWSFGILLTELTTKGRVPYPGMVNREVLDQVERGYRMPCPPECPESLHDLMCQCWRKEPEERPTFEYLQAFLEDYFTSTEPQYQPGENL

A word on the IC50: it is the midpoint of a concentration-inhibition curve. Read a high IC50 as weaker potency. Regarding `O=S(=O)(O)C(O)c1ccccc1` (stereo not drawn), the concentration for half-maximal inhibition (IC50) result in assay [1] is on record as “Not Active”.

For the compound `O=C(O)CC(CC(=O)O)(c1ccccc1)c1ccccc1`, the concentration for half-maximal inhibition (IC50) entry in assay [1] is given as “Not Active”.

In assay [2], `Cc1cc(C=O)c(OP(=O)(O)O)c(C=O)c1` had an IC50 of 39 µM.

`COc1cccc(C=O)c1OP(=O)(O)O`: the IC50 in assay [3] came out at 95 µM.

Consider `Cc1cc(C=O)cc(C)c1OP(=O)(O)O`, for which, in assay [4], the half-maximal inhibitory concentration (IC50) was 5000 µM.

As for `Cc1ccc(CC(=O)O)c(C=O)c1`, the IC50 in assay [2] amounted to 385 µM.

Regarding `O=C(O)CC(C(=O)O)c1ccccc1` (stereo not drawn), the concentration for half-maximal inhibition (IC50) entry in assay [1] was “Not Active”.

`Cc1ccc(C(C(=O)O)C(=O)O)c(COC=O)c1` registered an IC50 in assay [5] of 100 µM.

Consider `O=P(O)(O)Oc1ccccc1` [PHENYL DIHYDROGEN PHOSPHATE], for which the IC50 in assay [3] turned out to be 300 µM; in assay [6], 5000 µM.

Regarding `COC(=O)c1cc(C[C@H](NC(C)=O)C(=O)N[C@H]2CCCCN(Cc3ccc(-c4ccccc4)cc3)C2=O)ccc1C(C(=O)O)C(=O)O`, the IC50 in assay [7] was 0.556 µM.

Turning to `O=C(O)C(c1ccccc1)S(=O)(=O)O` (stereo not drawn), the IC50 in assay [5] was 192 µM.

For `COC(=O)c1cc(C[C@@H](NC(C)=O)C(=O)N[C@H]2CCCCN(Cc3ccc(-c4ccccc4)cc3)C2=O)ccc1C(C(=O)O)C(=O)O`, the IC50 in assay [7] was 0.007 µM.

`O=C(O)C(c1ccc(O)cc1)S(=O)(=O)O` (stereo not drawn): the IC50 in assay [8] was determined as 190 µM.

In the case of `O=Cc1ccccc1OP(=O)(O)O`, the half-maximal inhibitory concentration (IC50) was found to be 300 µM in assay [6] and 80 µM in assay [2].

Regarding `O=C(O)CC(CC(=O)O)c1ccccc1`, in assay [1], the concentration for half-maximal inhibition (IC50) entry is on record as “Not Active”.

`CCC(C(N)=O)(C(=O)O)c1ccccc1` (stereo not drawn) [PHENYLETHYLMALONAMIDE -]: the IC50 entry in assay [1] is “Not Active”.

With `O=Cc1cccc(OP(=O)(O)O)c1`, the concentration for half-maximal inhibition (IC50) in assay [6] amounted to 2100 µM; in assay [2], 600 µM.

As to `CC[C@H](C)[C@H](NC(=O)[C@H](CCC(=O)O)NC(=O)[C@H](CCC(=O)O)NC(=O)[C@H](Cc1ccc(OP(=O)(O)O)cc1)NC(C)=O)C(N)=O`, the half-inhibitory concentration (IC50) in assay [6] came to 0.001 µM; in assay [2], 0.15 µM.

Take `CC(CC(=O)O)(CC(=O)O)c1ccccc1`: in assay [1], the IC50 result was “Not Active”.
